# In article PMC5291243 (Nucleic Acids Research, 2016):
# Non-standard residues stand in square brackets, D forms with d. No end group written: not given here. Lys(Me3) = C[N+](C)(C)CCCC[C@H](N)C(=O)O; pT = C[C@@H](OP(=O)(O)O)[C@H](N)C(=O)O
# T1: ING1 PHD finger (Homo sapiens, UniProt Q9UK53)
# T1 sequence (Q9UK53 200-279 isoform Q9UK53-2): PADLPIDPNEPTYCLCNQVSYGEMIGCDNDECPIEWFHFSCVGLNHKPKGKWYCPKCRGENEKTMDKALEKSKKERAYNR
# T2: PHF8 PHD finger (aa 37–106) (UniProt Q9UPP1 37-106, uniformly 15N-labelled for NMR)
# T2 sequence (looked up): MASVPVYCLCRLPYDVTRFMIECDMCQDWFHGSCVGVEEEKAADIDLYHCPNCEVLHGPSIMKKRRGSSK
# Tests used:
# [1] = system: RPE-1 cells; assay: Confocal fluorescence microscopy of Haspin inhibitor-treated RPE-1 cells; assay type: cell-based; settings: 24 h
# Summary of the method: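 RPE-1 cells were grown on glass coverslips in DMEM/F12 with 10% FCS to 70% confluence. They were treated 24 h with the Haspin inhibitor from a 500 μM DMSO stock; controls got solvent only. Cells were fixed in 4% formaldehyde, permeabilized in 0.5% Triton X-100, and immunostained for DIDO, ING1 and H3K4me3, with DAPI counterstain. Single confocal layers were imaged with sequential excitation.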
# [2] = molecular target: DIDO PHD finger (aa 260–325) (UniProt Q9BTC0); assay: other fluorescence titration
# DIDO PHD finger (aa 260–325), sequence (Q9BTC0 260-325): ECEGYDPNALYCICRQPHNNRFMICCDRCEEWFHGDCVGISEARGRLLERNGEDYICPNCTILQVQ
# [3] = molecular target: T1, ING1 PHD finger; assay: 1H,15N HSQC NMR titration; assay type: binding; settings: 298K, peptide aa 1–12 of H3
# [4] = molecular target: Rag2 PHD finger (UniProt P21784); assay: biotin-peptide pull-down of GST-reader, anti-GST blot; settings: reference: H3K4me3 peptide
# [5] = molecular target: BPTF PHD finger (UniProt Q12830); assay: histone peptide microarray; settings: reference: H3K4me3 peptide
# [6] = molecular target: DIDO PHD finger (UniProt Q9BTC0); assay: histone peptide microarray; settings: reference: H3K4me3 peptide
# [7] = molecular target: Taf3 PHD finger (UniProt Q5HZG4); assay: histone peptide microarray; settings: reference: H3K4me3 peptide
# [8] = molecular target: ING1 PHD finger (UniProt Q9UK53); assay: histone peptide microarray; settings: reference: H3K4me3 peptide
# [9] = molecular target: PHF8 PHD finger (UniProt Q9UPP1); assay: histone peptide microarray; settings: reference: H3K4me3 peptide
# [10] = molecular target: Rag2 PHD finger (UniProt P21784); assay: histone peptide microarray; settings: reference: H3K4me3 peptide
# [11] = molecular target: BPTF PHD finger (UniProt Q12830); assay: biotin-peptide pull-down of GST-reader, anti-GST blot; settings: reference: H3K4me3 peptide; sites T3
# [12] = molecular target: DIDO PHD finger (UniProt Q9BTC0); assay: as above; settings: reference: H3K4me3 peptide; sites T3
# [13] = molecular target: Taf3 PHD finger (UniProt Q5HZG4); assay: as above; settings: reference: H3K4me3 peptide; sites T3
# [14] = molecular target: KDM4A double Tudor domain (DTD) (UniProt O75164); assay: as above; settings: reference: H3K4me3 peptide; sites T3
# [15] = molecular target: ING1 PHD finger (UniProt Q9UK53); assay: as above; settings: reference: H3K4me3 peptide; sites T3
# [16] = molecular target: PHF8 PHD finger (UniProt Q9UPP1); assay: as above; settings: reference: H3K4me3 peptide; sites T3
# [17] = molecular target: ING1 PHD finger (UniProt Q9UK53); assay: in vitro peptide binding, probably NMR titration; settings: reference: H3K4me3 peptide (reference implied); sites T3,T6
# [18] = molecular target: T2, PHF8 PHD finger (aa 37–106); assay: other fluorescence titration
molecule,measurement,setting,value
CCCNc1ccc2ncc(-c3ccc4[nH]ncc4c3)n2n1 [CHR6494],DIDO and ING1 attachment to chromatin,[1]; 1 μM,only a portion of these proteins remained attached to chromatin
same,H3T3ph level in prophase,[1]; 1 μM,pronounced reduction of H3T3ph in prophase
same,DIDO and ING1 localization on chromatin,[1]; 2 μM,co-localization of DIDO and ING1 on poorly condensed H3K4me-positive chromatin
same,completion of mitosis,[1]; 2 μM,unable to complete mitosis
H3K4me3 peptide (aa 1–12 of H3) (from UniProt P68431 2-13),Kd,[2],1100 nM
H3K4me3T6ph peptide (aa 1–12 of histone H3) (from UniProt P68431 2-13),Kd,[2],5500 nM
H3T3phK4me3T6ph: triple PTM-containing peptide,CSPs / binding to ING1 PHD finger,[3],markedly reduced
histone H3 1-20 (from UniProt P68431) H3K4me3T6ph peptide,binding against the reference,[4]; sites T6,weaker
same,binding against the reference,[5]; sites T6,weaker
same,binding against the reference,[6]; sites T6,weaker
same,binding against the reference,[7]; sites T6,weaker
same,binding against the reference,[8]; sites T6,weaker
same,binding against the reference,[9]; sites T6,weaker
same,binding against the reference,[10]; sites T6,weaker
histone H3 1-20 (from UniProt P68431) H3T3phK4me3 peptide,binding against the reference,[11],weaker
same,binding against the reference,[12],weaker
same,binding against the reference,[13],weaker
same,binding against the reference,[14],weaker
same,binding against the reference,[15],weaker
same,binding against the reference,[16],weaker
same,binding against the reference,[4]; sites T3,weaker
same,binding against the reference,[5]; sites T3,weaker
same,binding against the reference,[6]; sites T3,weaker
same,binding against the reference,[7]; sites T3,weaker
same,binding against the reference,[8]; sites T3,weaker
same,binding against the reference,[9]; sites T3,weaker
same,binding against the reference,[10]; sites T3,weaker
histone H3 (from UniProt P68431) H3T3phK4me3T6ph peptide,binding against the reference,[17],weaker
"ART[Lys(Me3)]QTARKSTG (peptide, UniProt P68431 2-13, looked up) [H3K4me3 peptide (aa 1–12 of H3)]",Kd,[18],2500 nM
"ART[Lys(Me3)]Q[pT]ARKSTG (peptide, UniProt P68431 2-13, looked up) [H3K4me3T6ph peptide (aa 1–12 of histone H3)]",fold reduction of binding against H3K4me3,[18],2 fold
